In ChEMBL document CHEMBL2380239, “Novel ROS-activated agents utilize a tethered amine to selectively target acute myeloid leukemia” (Bioorg Med Chem Lett, 2013):

What was measured:
HeLa = assay: Cytotoxicity against human HeLa cells after 48 hrs by MTT assay; assay type: functional, cell-based
HT-29 = assay: Growth inhibition of human HT-29 cells after 48 hrs by sulforhodamine B assay; assay type: functional; details: HT-29, 48 h
Procedure, shortened: (§1)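 Run in the National Cancer Institute 60-cell-line panel screen. Viability was read by sulforhodamine B staining of total protein content, so it reflects cell number rather than metabolic activity. Values are reported as GI50.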

A498 = assay: Growth inhibition of human A498 cells after 48 hrs by sulforhodamine B assay; assay type: functional; details: A498, 48 h; procedure, shortened: as §1
[1] = Growth inhibition of human NCI-ADR-RES cells after 48 hrs by sulforhodamine B assay; assay type: functional; procedure, shortened: as §1
RXF 393 = assay: Growth inhibition of human RXF393 cells after 48 hrs by sulforhodamine B assay; assay type: functional; details: RXF 393, 48 h; procedure, shortened: as §1
BT-549 = assay: Growth inhibition of human BT549 cells after 48 hrs by sulforhodamine B assay; assay type: functional; details: BT-549, 48 h; procedure, shortened: as §1
SNB-75 = assay: Growth inhibition of human SNB75 cells after 48 hrs by sulforhodamine B assay; assay type: functional; details: SNB-75, 48 h
Procedure, shortened: (§2)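 Run within the National Cancer Institute 60-cell-line panel. Viability was read by sulforhodamine B staining of total cellular protein, as a measure of cell number rather than metabolic activity. GI50 values were taken from the panel data.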

SF-268 = assay: Growth inhibition of human SF268 cells after 48 hrs by sulforhodamine B assay; assay type: functional; details: SF-268, 48 h; procedure, shortened: as §1
T47D = assay: Growth inhibition of human T47D cells after 48 hrs by sulforhodamine B assay; assay type: functional; procedure, shortened: as §2
SW-620 = assay: Growth inhibition of human SW620 cells after 48 hrs by sulforhodamine B assay; assay type: functional; details: SW-620, 48 h; procedure, shortened: as §2
HCT-116 = assay: Growth inhibition of human HCT116 cells after 48 hrs by sulforhodamine B assay; assay type: functional; details: HCT-116, 48 h; procedure, shortened: as §1
OVCAR-5 = assay: Growth inhibition of human OVCAR5 cells after 48 hrs by sulforhodamine B assay; assay type: functional; details: OVCAR-5, 48 h; procedure, shortened: as §1
HOP-62 = assay: Growth inhibition of human HOP62 cells after 48 hrs by sulforhodamine B assay; assay type: functional; details: HOP-62, 48 h; procedure, shortened: as §1
NCI-H322M = assay: Growth inhibition of human NCI-H322M cells after 48 hrs by sulforhodamine B assay; assay type: functional; procedure, shortened: as §1
UO-31 = assay: Growth inhibition of human UO31 cells after 48 hrs by sulforhodamine B assay; assay type: functional; details: UO-31, 48 h; procedure, shortened: as §2
SK-MEL-2 = assay: Growth inhibition of human SK-MEL-2 cells after 48 hrs by sulforhodamine B assay; assay type: functional; details: SK-MEL-2, 48 h; procedure, shortened: as §1
MCF7 = assay: Growth inhibition of human MCF7 cells after 48 hrs by sulforhodamine B assay; assay type: functional; details: MCF7, 48 h; procedure, shortened: as §1
NCI-H226 = assay: Growth inhibition of human NCI-H226 cells after 48 hrs by sulforhodamine B assay; assay type: functional; details: NCI-H226, 48 h; procedure, shortened: as §1
HOP-92 = assay: Growth inhibition of human HOP92 cells after 48 hrs by sulforhodamine B assay; assay type: functional; details: HOP-92, 48 h; procedure, shortened: as §1
Malme-3M = assay: Growth inhibition of human MALME-3M cells after 48 hrs by sulforhodamine B assay; assay type: functional; procedure, shortened: as §1
SF-539 = assay: Growth inhibition of human SF539 cells after 48 hrs by sulforhodamine B assay; assay type: functional; details: SF-539, 48 h; procedure, shortened: as §1
MOLT-4 = assay: Growth inhibition of human MOLT4 cells after 48 hrs by sulforhodamine B assay; assay type: functional; details: MOLT-4, 48 h; procedure, shortened: as §1
NCI-H23 = assay: Growth inhibition of human NCI-H23 cells after 48 hrs by sulforhodamine B assay; assay type: functional; details: NCI-H23, 48 h; procedure, shortened: as §1
CAKI-1 = assay: Growth inhibition of human CAKI-1 cells after 48 hrs by sulforhodamine B assay; assay type: functional; details: CAKI-1, 48 h; procedure, shortened: as §1
SF-295 = assay: Growth inhibition of human SF295 cells after 48 hrs by sulforhodamine B assay; assay type: functional; details: SF-295, 48 h; procedure, shortened: as §1
KM12 = assay: Growth inhibition of human KM12 cells after 48 hrs by sulforhodamine B assay; assay type: functional; details: KM12, 48 h; procedure, shortened: as §1
PC-3 = assay: Growth inhibition of human PC3 cells after 48 hrs by sulforhodamine B assay; assay type: functional; details: PC-3, 48 h; procedure, shortened: as §1
RPMI-8226 = assay: Growth inhibition of human RPMI8226 cells after 48 hrs by sulforhodamine B assay; assay type: functional; details: RPMI-8226, 48 h; procedure, shortened: as §1
[2] = Cytotoxicity against human MA9.3 cells after 48 hrs by MTT assay; assay type: functional, cell-based
Procedure, shortened: (§3)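 Non-transformed human CD34+ blood stem/progenitor cells from umbilical cord blood were run alongside MA9.3, an AML line made by introducing the MLL-AF9 oncogene into human CD34+ cells. IC50 was determined on each cell type. Therapeutic index is the ratio between the MA9.3 and CD34+ IC50 values.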

[3] = Growth inhibition of human HCC2998 cells after 48 hrs by sulforhodamine B assay; assay type: functional; details: HCC 2998, 48 h; procedure, shortened: as §1
MDA-MB-468 = assay: Growth inhibition of human MDA-MB-468 cells after 48 hrs by sulforhodamine B assay; assay type: functional; details: MDA-MB-468, 48 h; procedure, shortened: as §1
LOX IMVI = assay: Growth inhibition of human LOXIMVI cells after 48 hrs by sulforhodamine B assay; assay type: functional; procedure, shortened: as §1
M14 = assay: Growth inhibition of human M14 cells after 48 hrs by sulforhodamine B assay; assay type: functional; details: M14, 48 h; procedure, shortened: as §1
SR = assay: Growth inhibition of human SR cells after 48 hrs by sulforhodamine B assay; assay type: functional; procedure, shortened: as §2
ACHN = assay: Growth inhibition of human ACHN cells after 48 hrs by sulforhodamine B assay; assay type: functional; procedure, shortened: as §1
Hs-578T = assay: Growth inhibition of human Hs578T cells after 48 hrs by sulforhodamine B assay; assay type: functional; procedure, shortened: as §1
SK-OV-3 = assay: Growth inhibition of human SKOV3 cells after 48 hrs by sulforhodamine B assay; assay type: functional; details: SK-OV-3, 48 h; procedure, shortened: as §1
SK-MEL-5 = assay: Growth inhibition of human SK-MEL-5 cells after 48 hrs by sulforhodamine B assay; assay type: functional; details: SK-MEL-5, 48 h; procedure, shortened: as §1
MDA-MB-231 = assay: Growth inhibition of human MDA-MB-231 cells after 48 hrs by sulforhodamine B assay; assay type: functional; details: MDA-MB-231, 48 h; procedure, shortened: as §1
[4] = Therapeutic index, ratio of IC50 for human CD34-positive blood stem/progenitor cells to IC50 for human MA9.3 cells; details: CD34-positive blood stem/progenitor cells versus MA9.3 cells, read-out: Ratio IC50
Procedure, shortened: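 Cytotoxicity was measured in parallel on non-cancerous human CD34+ blood stem/progenitor cells (UCB) and on the MA9.3 AML line, which was made by introducing the MLL-AF9 oncogene into human CD34+ cells. The index is IC50 in CD34+ cells divided by IC50 in MA9.3, reported as mean ± error.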

NCI-H522 = assay: Growth inhibition of human NCI-H522 cells after 48 hrs by sulforhodamine B assay; assay type: functional; details: NCI-H522, 48 h; procedure, shortened: as §1
[5] = Growth inhibition of human EKVX cells after 48 hrs by sulforhodamine B assay; assay type: functional; procedure, shortened: as §1
UACC-62 = assay: Growth inhibition of human UACC62 cells after 48 hrs by sulforhodamine B assay; assay type: functional; details: UACC-62, 48 h; procedure, shortened: as §2
COLO 205 = assay: Growth inhibition of human COLO205 cells after 48 hrs by sulforhodamine B assay; assay type: functional; details: COLO 205, 48 h; procedure, shortened: as §1
[6] = Cytotoxicity against human CD34-positive blood stem/progenitor cells after 48 hrs by MTT assay; assay type: cell-based; procedure, shortened: as §3
OVCAR-4 = assay: Growth inhibition of human OVCAR4 cells after 48 hrs by sulforhodamine B assay; assay type: functional; details: OVCAR-4, 48 h; procedure, shortened: as §1
SNB-19 = assay: Growth inhibition of human SNB19 cells after 48 hrs by sulforhodamine B assay; assay type: functional; details: SNB-19, 48 h; procedure, shortened: as §2
U-251 = assay: Growth inhibition of human U251 cells after 48 hrs by sulforhodamine B assay; assay type: functional; details: U-251, 48 h; procedure, shortened: as §2
MDA-MB-435 = assay: Growth inhibition of human MDA-MB-435 cells after 48 hrs by sulforhodamine B assay; assay type: functional; details: MDA-MB-435, 48 h; procedure, shortened: as §1
SN12C = assay: Growth inhibition of human SN12C cells after 48 hrs by sulforhodamine B assay; assay type: functional; procedure, shortened: as §2
IGROV-1 = assay: Growth inhibition of human IGROV1 cells after 48 hrs by sulforhodamine B assay; assay type: functional; details: IGROV-1, 48 h; procedure, shortened: as §1
UACC-257 = assay: Growth inhibition of human UACC257 cells after 48 hrs by sulforhodamine B assay; assay type: functional; details: UACC-257, 48 h; procedure, shortened: as §2
OVCAR-3 = assay: Growth inhibition of human OVCAR3 cells after 48 hrs by sulforhodamine B assay; assay type: functional; details: OVCAR-3, 48 h; procedure, shortened: as §1
HCT-15 = assay: Growth inhibition of human HCT15 cells after 48 hrs by sulforhodamine B assay; assay type: functional; details: HCT-15, 48 h; procedure, shortened: as §1
SK-MEL-28 = assay: Growth inhibition of human SK-MEL-28 cells after 48 hrs by sulforhodamine B assay; assay type: functional; details: SK-MEL-28, 48 h; procedure, shortened: as §1
NCI-H460 = assay: Growth inhibition of human NCI-H460 cells after 48 hrs by sulforhodamine B assay; assay type: functional; details: NCI-H460, 48 h; procedure, shortened: as §1
DU-145 = assay: Growth inhibition of human DU145 cells after 48 hrs by sulforhodamine B assay; assay type: functional; details: DU-145, 48 h; procedure, shortened: as §1
786-0 = assay: Growth inhibition of human 786-0 cells after 48 hrs by sulforhodamine B assay; assay type: functional; details: 786-0, 48 h; procedure, shortened: as §1

CC(C)N(CCOc1ccc(O)cc1)c1ccccc1
IC50 (HeLa): 53 µM

Oc1ccc(OCCN(CCOc2ccc(O)cc2)c2ccccc2)cc1
GI50 (HT-29): 14.5 µM | GI50 (A498): 5.3 µM | GI50 [1]: 1.2 µM | GI50 (RXF 393): 2.6 µM | IC50 (HeLa): 11 µM | GI50 (BT-549): 6.6 µM | GI50 (SNB-75): 5.3 µM | GI50 (SF-268): 3.2 µM | GI50 (T47D): 10.2 µM | GI50 (SW-620): 10 µM | GI50 (HCT-116): 4.1 µM | GI50 (OVCAR-5): 11.5 µM | GI50 (HOP-62): 8.9 µM | GI50 (NCI-H322M): 11 µM | GI50 (UO-31): 1.5 µM | GI50 (SK-MEL-2): 11.8 µM | GI50 (MCF7): 2.2 µM | GI50 (NCI-H226): 11.2 µM | GI50 (HOP-92): 3.7 µM | GI50 (Malme-3M): 2.2 µM | GI50 (SF-539): 2.8 µM | GI50 (MOLT-4): 1.3 µM | GI50 (NCI-H23): 2.1 µM | GI50 (CAKI-1): 0.4 µM | GI50 (SF-295): 2.1 µM | GI50 (KM12): 4.7 µM | GI50 (PC-3): 6 µM | GI50 (RPMI-8226): 3.8 µM | IC50 [2]: 3 µM | GI50 [3]: 4.7 µM | GI50 (MDA-MB-468): 10 µM | GI50 (LOX IMVI): 2.2 µM | GI50 (M14): 1.6 µM | GI50 (SR): 0.5 µM | GI50 (ACHN): 0.4 µM | GI50 (Hs-578T): 14.5 µM | GI50 (SK-OV-3): 7.2 µM | GI50 (SK-MEL-5): 2.6 µM | GI50 (MDA-MB-231): 0.9 µM | selectivity ratio [4]: 5.3 | GI50 (NCI-H522): 2 µM | GI50 [5]: 5.8 µM | GI50 (UACC-62): 2.9 µM | GI50 (COLO 205): 20 µM | IC50 [6]: 16 µM | GI50 (OVCAR-4): 10.5 µM | GI50 (SNB-19): 11.2 µM | GI50 (U-251): 3 µM | GI50 (MDA-MB-435): 2.6 µM | GI50 (SN12C): 4.7 µM | GI50 (IGROV-1): 3.6 µM | GI50 (UACC-257): 12.6 µM | GI50 (OVCAR-3): 4.2 µM | GI50 (HCT-15): 10 µM | GI50 (SK-MEL-28): 14.8 µM | GI50 (NCI-H460): 2.2 µM | GI50 (DU-145): 3.2 µM | GI50 (786-0): 3.6 µM
